Data reported in paper PMC2873839 (Bioorganic & medicinal chemistry, 2010).
Entries after “also recorded” stand apart in the source; their conditions may differ.

Tested on: HeLa cells
Experiment: Confocal microscopy of subcellular distribution / nuclear staining
Assay type: cell-based
Method in brief: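 HeLa grown in MEM alpha with 10% FBS at 37 °C, 5% CO2, seeded at 4000 cells/well on glass bottom, adhered overnight. Test compound 10–100 μM, 37 °C for 2–19 h, in complete or serum-free medium, then HBSS rinse. Confocal: 63x/1.4 oil objective, 1.1 μm optical slice, excitation 488 nm, emission 560+ nm. Dead cells excluded by morphology; percentage with nuclear staining scored.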

KSKKQK [Ru-KSKKQK] was tested, and the subcellular distribution (10 μM, 2 h) was “only faint punctate luminescence in the cytoplasm and no nuclear staining” and the subcellular distribution (10 μM, 19 h, complete medium) was “same result; also recorded: Punctate staining of the cytoplasm”.
For PKKKRKV [Ru-PKKKRKV], the subcellular distribution (10 μM, 2 h) was “only faint punctate luminescence in the cytoplasm and no nuclear staining” and the subcellular distribution (10 μM, 19 h, complete medium) was “same result; also recorded: Punctate staining of the cytoplasm”.
KKKK [Ru-KKKK] was tested, and the subcellular distribution (40 μM, 2 h) was “only faint luminescence in the cytoplasm”, the “percentage of cells with additional nuclear staining” value (100 μM, 4 h, complete medium) was 17% and the subcellular distribution (100 μM, 4 h, complete medium) was “brighter, punctate cytoplasmic staining; also recorded: punctate staining of the cytoplasm”.
